{"source": "ChEMBL document CHEMBL5214971", "about": "“Multiple approaches to repurposing drugs for neuroblastoma” (Bioorg Med Chem, 2022)", "key": {"[1]": {"assay": "Cytotoxicity against human HeLa cells assessed as reduction in cell viability incubated for 48 hrs by CellTiter Glo assay", "assay_type": "toxicity, cell-based"}, "[2]": {"target": "Maternal embryonic leucine zipper kinase (Homo sapiens) (UniProt Q14680)", "sequence (Q14680 whole entry, looked up)": "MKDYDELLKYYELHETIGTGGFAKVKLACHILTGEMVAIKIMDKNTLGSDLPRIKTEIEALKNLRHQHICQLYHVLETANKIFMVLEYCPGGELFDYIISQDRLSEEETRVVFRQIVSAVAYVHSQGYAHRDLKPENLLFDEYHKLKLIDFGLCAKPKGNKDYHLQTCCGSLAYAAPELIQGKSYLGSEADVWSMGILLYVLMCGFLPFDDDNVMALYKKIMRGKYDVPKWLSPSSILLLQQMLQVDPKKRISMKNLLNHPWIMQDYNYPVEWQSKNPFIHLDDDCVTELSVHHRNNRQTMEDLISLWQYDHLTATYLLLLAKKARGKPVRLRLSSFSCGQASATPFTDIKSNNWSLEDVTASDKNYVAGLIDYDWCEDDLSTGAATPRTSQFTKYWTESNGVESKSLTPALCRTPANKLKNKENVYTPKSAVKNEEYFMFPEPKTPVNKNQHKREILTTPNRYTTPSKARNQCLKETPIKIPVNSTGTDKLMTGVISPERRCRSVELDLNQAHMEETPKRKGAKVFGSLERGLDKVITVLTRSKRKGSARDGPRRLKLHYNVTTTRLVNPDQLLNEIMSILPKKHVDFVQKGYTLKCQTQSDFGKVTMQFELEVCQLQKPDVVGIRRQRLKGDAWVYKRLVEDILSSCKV", "assay": "Inhibition of MELK (unknown origin) at 1 uM by Adapta assay"}, "[3]": {"target": "Cathepsin D (Homo sapiens) (UniProt P07339)", "sequence (P07339 65-162 limits assumed)": "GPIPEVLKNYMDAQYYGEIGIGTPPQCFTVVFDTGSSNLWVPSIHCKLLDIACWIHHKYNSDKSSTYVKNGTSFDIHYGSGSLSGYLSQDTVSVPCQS", "sequence (P07339 169-412 limits assumed)": "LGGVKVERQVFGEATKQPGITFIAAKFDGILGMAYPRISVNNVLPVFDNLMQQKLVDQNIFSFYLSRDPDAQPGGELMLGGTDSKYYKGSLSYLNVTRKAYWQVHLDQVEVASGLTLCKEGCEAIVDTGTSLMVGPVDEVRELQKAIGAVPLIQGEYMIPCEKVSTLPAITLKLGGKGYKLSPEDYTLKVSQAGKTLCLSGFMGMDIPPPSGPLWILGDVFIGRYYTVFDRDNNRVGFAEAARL", "assay": "Inhibition of cathepsin D (unknown origin) using MCA labelled GKPILFFRLK(Dnp)-D-R-NH as substrate at 200 uM preincubated for 15 mins followed by substrate addition and measured after 2 hrs by fluorometer analysis", "conditions": "time 135.0 min"}, "[4]": {"assay": "Cytotoxicity against human A549-ACE2 cells expressing ACE2 assessed as reduction in cell viability by CytoTox-Glo assay", "assay_type": "toxicity, cell-based"}, "[5]": {"target": "Calcium/calmodulin-dependent protein kinase type 1 (Homo sapiens) (UniProt Q14012)", "sequence (Q14012 whole entry, looked up)": "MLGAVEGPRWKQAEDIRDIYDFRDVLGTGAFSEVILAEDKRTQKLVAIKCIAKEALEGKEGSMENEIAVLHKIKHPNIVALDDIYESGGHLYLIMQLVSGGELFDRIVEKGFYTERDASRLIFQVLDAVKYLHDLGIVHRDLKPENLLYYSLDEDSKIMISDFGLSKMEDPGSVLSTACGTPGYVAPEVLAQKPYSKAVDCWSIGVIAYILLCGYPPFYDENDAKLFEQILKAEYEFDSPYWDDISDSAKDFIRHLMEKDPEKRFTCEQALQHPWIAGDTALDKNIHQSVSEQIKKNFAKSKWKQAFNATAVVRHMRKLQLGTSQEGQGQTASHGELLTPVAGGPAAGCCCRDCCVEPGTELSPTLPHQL", "assay": "Inhibition of CAMK1 (unknown origin) at 1 uM by Adapta assay"}, "[6]": {"assay": "Cytotoxicity against African green monkey Vero 76 cells assessed as reduction in cell viability", "assay_type": "toxicity, cell-based", "conditions": "African green monkey (Chlorocebus sabaeus)"}, "[7]": {"system": "SK-N-AS", "assay": "Anticancer activity against human SK-N-AS cells assessed as reduction in cell viability incubated for 48 hrs by resazurin dye based fluorescence assay", "assay_type": "functional", "summary_of_the_method": "(§1)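 Cells seeded at 1×10^4 cells/well in DMEM/Ham's F12 (1:1, L-glutamine, 15 mM HEPES) with 10% FBS, 37°C, 5% CO2. Compounds in DMSO, 50 μM then two-fold over 8 further dilutions to 0.195 μM; 0.5% DMSO final. 48 h exposure. Resazurin 0.0125 mg/ml final, read 3 h (HT1080) or 8 h (SH-SY5Y, SK-N-AS) at Ex 544/Em 590 nm. Inhibition relative to DMSO control; triplicates, ≥2 experiments.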"}, "[8]": {"system": "SH-SY5Y", "assay": "Anticancer activity against human SH-SY5Y cells assessed as reduction in cell viability incubated for 48 hrs by resazurin dye based fluorescence assay", "assay_type": "functional", "summary_of_the_method": "as §1"}, "[9]": {"system": "HT-1080", "assay": "Anticancer activity against human HT-1080 cells assessed as reduction in cell viability incubated for 48 hrs by resazurin dye based fluorescence assay", "assay_type": "functional", "conditions": "HT-1080, 48 h", "summary_of_the_method": "as §1"}}, "data": [{"smiles": "COc1ccc2nc3cc(Cl)ccc3c(Nc3cc(CN4CCCC4)c(O)c(CN4CCCC4)c3)c2n1", "note": "[PYRONARIDINE]", "values": [{"measurement": "IC50 at 48 h", "setting": "[1]", "value": 3.1, "unit": "µM"}, {"measurement": "inhibition", "setting": "[2]", "value": 31, "unit": "%"}, {"measurement": "inhibition", "setting": "[3]", "value": "> 50", "unit": "%"}, {"measurement": "IC50", "setting": "[4]", "value": "> 10", "unit": "µM"}, {"measurement": "inhibition", "setting": "[5]", "value": 35, "unit": "%"}, {"measurement": "IC50", "setting": "[6]", "value": 1300, "unit": "nM"}, {"measurement": "IC50", "setting": "[7]", "value": 3.45, "unit": "µM"}, {"measurement": "IC50", "setting": "[8]", "value": 1700, "unit": "nM"}, {"measurement": "IC50", "setting": "[9]", "value": 4.23, "unit": "µM"}]}, {"smiles": "COc1ccc2nc3cc(Cl)ccc3c(Nc3cc(CN4CCCC4)c(O)c(CN4CCCC4)c3)c2c1", "values": [{"measurement": "IC50", "setting": "[8]", "value": 9700, "unit": "nM"}, {"measurement": "IC50", "setting": "[9]", "value": 13.8, "unit": "µM"}]}, {"smiles": "COc1ccc2nc3cc(Cl)ccc3c(Nc3ccc(O)c(CN4CCCC4)c3)c2c1", "values": [{"measurement": "IC50", "setting": "[7]", "value": 3.86, "unit": "µM"}, {"measurement": "IC50", "setting": "[8]", "value": 1200, "unit": "nM"}, {"measurement": "IC50", "setting": "[9]", "value": 3.6, "unit": "µM"}]}, {"smiles": "CN1CCN(c2ccc(C(=O)Nc3n[nH]c4ccc(Cc5cc(F)cc(F)c5)cc34)c(NC3CCOCC3)c2)CC1", "note": "[ENTRECTINIB]", "values": [{"measurement": "IC50", "setting": "[7]", "value": 4.47, "unit": "µM"}, {"measurement": "IC50", "setting": "[8]", "value": 1600, "unit": "nM"}]}, {"smiles": "O=C(Nc1ccc([N+](=O)[O-])cc1Cl)c1cc(Cl)ccc1O", "note": "[NICLOSAMIDE]", "values": [{"measurement": "IC50", "setting": "[7]", "value": 2.33, "unit": "µM"}, {"measurement": "IC50", "setting": "[8]", "value": 870, "unit": "nM"}]}, {"smiles": "CCN(CC)CCCC(C)Nc1c2ccc(Cl)cc2nc2ccc(OC)cc12", "note": "(centres undefined) [QUINACRINE]", "values": [{"measurement": "IC50", "setting": "[8]", "value": 8570, "unit": "nM"}, {"measurement": "IC50", "setting": "[9]", "value": 29, "unit": "µM"}]}, {"smiles": "CCCCCCCCc1ccc(CCC(N)(CO)CO)cc1", "note": "[FINGOLIMOD]", "values": [{"measurement": "IC50", "setting": "[7]", "value": 6.11, "unit": "µM"}, {"measurement": "IC50", "setting": "[8]", "value": 4710, "unit": "nM"}]}, {"smiles": "Cc1ccc(S(=O)(=O)/C=C/C#N)cc1", "values": [{"measurement": "IC50", "setting": "[7]", "value": 1.23, "unit": "µM"}, {"measurement": "IC50", "setting": "[8]", "value": 850, "unit": "nM"}]}, {"smiles": "COc1ccc2nc3cc(Cl)ccc3c(Nc3cc(CN(C)C)c(O)c(CN(C)C)c3)c2c1", "values": [{"measurement": "IC50", "setting": "[7]", "value": 5.4, "unit": "µM"}, {"measurement": "IC50", "setting": "[8]", "value": 3410, "unit": "nM"}, {"measurement": "IC50", "setting": "[9]", "value": 6.09, "unit": "µM"}]}, {"smiles": "C[C@@H](Oc1cc(-c2cnn(C3CCNCC3)c2)cnc1N)c1c(Cl)ccc(F)c1Cl", "note": "[CRIZOTINIB]", "values": [{"measurement": "IC50", "setting": "[7]", "value": 12.1, "unit": "µM"}, {"measurement": "IC50", "setting": "[8]", "value": 920, "unit": "nM"}]}]}
